Data set [1] can be described thus: […] from rat cerebral cortex GABA-gated chloride channel. Format: tissue-based.
Data set [2] deals with Rattus norvegicus. The data set can be described thus: Anticonvulsant activity in rat assessed as protection against maximal electric shock-induced seizures at 30 mg/kg, po measured after 0.5 hrs. The format is functional, organism-based. Summed up:
(§1)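 Rats dosed ip or orally as 0.5% methylcellulose suspension; maximal electroshock at listed time. Protection = abolition of hindlimb tonic extension; 4 rats per group, scored protected/tested.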

The subject of data set [3] is Rattus norvegicus. The data set can be described thus: Anticonvulsant activity in rat assessed as protection against maximal electric shock-induced seizures at 30 mg/kg, po measured after 1 hr. The format is functional, organism-based. An outline of the steps:
as §1

In data set [4] the test system is Mus musculus. The data set can be described thus: Anticonvulsant activity in mouse assessed as protection against maximal electric shock-induced seizures at 3 mg/kg, ip measured after 0.5 hrs. Format: functional, organism-based. An outline of the steps: (§2)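 Mice dosed ip with suspension in 0.5% methylcellulose; maximal electroshock applied at the listed time after dosing. Protection = abolition of hindlimb tonic extension component of seizure; reported as animals protected/animals tested.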

Data set [5] deals with Rattus norvegicus. Description: Anticonvulsant activity in rat assessed as protection against maximal electric shock-induced seizures at 30 mg/kg, po measured after 2 hrs. The format is functional, organism-based. An outline of the steps: as §1
In data set [6] the test system is Rattus norvegicus. The data set can be described thus: Anticonvulsant activity in rat assessed as protection against maximal electric shock-induced seizures at 30 mg/kg, po measured after 4 hrs. The format is functional, organism-based. An outline of the steps: as §1
The test system of data set [7] is Rattus norvegicus. Description: Neurotoxicity in rat at 30 mg/kg, po after […] by rotarod test. Format: toxicity, organism-based. The following applies: in vivo.
The test system of data set [8] is Rattus norvegicus. The data set can be described thus: Neurotoxicity in rat at 30 mg/kg, po after 0.5 hrs by rotarod test. Format: toxicity, organism-based. As to conditions: in vivo. (In the rotarod test animals must keep their balance on a rotating rod.)
Data set [9] relates to Rattus norvegicus. The data set can be described thus: Neurotoxicity in rat at 30 mg/kg, po after 1 hr by rotarod test. The format is toxicity, organism-based. As to conditions: in vivo.
Data set [10] deals with Rattus norvegicus. The data set can be described thus: Neurotoxicity in rat at 30 mg/kg, po after 2 hrs by rotarod test. Format: toxicity, organism-based. The following applies: in vivo.
Data set [11] has as its system Rattus norvegicus. Description: Neurotoxicity in rat at 30 mg/kg, po after 4 hrs by rotarod test. The format is toxicity, organism-based. The following applies: in vivo.
Data set [12] deals with Mus musculus. The data set can be described thus: Anticonvulsant activity in mouse assessed as protection against maximal electric shock-induced seizures at 10 mg/kg, ip measured after 0.5 hrs. Format: functional, organism-based. Summed up:
as §2

For data set [13], the system named is Mus musculus. The data set can be described thus: Anticonvulsant activity in mouse assessed as protection against maximal electric shock-induced seizures at 30 mg/kg, ip measured after 0.5 hrs. The format is functional, organism-based. An outline of the steps: as §2
The subject of data set [14] is Mus musculus. Description: Anticonvulsant activity in mouse assessed as protection against maximal electric shock-induced seizures at 30 mg/kg, ip measured after 4 hrs. Format: functional, organism-based. Summed up:
as §2

The subject of data set [15] is Mus musculus. The data set can be described thus: Neurotoxicity in mouse at 10 mg/kg, ip after 0.5 hrs by rotarod test. The format is toxicity, organism-based. As to conditions: in vivo. Summed up:
(§3)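 Mice were dosed ip with compound suspended in 0.5% methylcellulose. Rotarod: a 1 in. knurled rod turning at 6 rpm. Neurotoxicity was scored as failure to stay on the rod for at least 1 min in each of three trials. Results are given as the number of animals affected out of the number tested.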

The subject of data set [16] is Mus musculus. Description: Neurotoxicity in mouse at 3 mg/kg, ip after 0.5 hrs by rotarod test. The format is toxicity, organism-based. The following applies: in vivo. Summed up: as §3
Data set [17] concerns Mus musculus. Description: Anticonvulsant activity in mouse assessed as protection against subcutaneous pentylenetetrazol-induced seizures at 30 mg/kg, ip measured after 0.5 hrs. The format is functional, organism-based. An outline of the steps:
(§4)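 Mice dosed ip as 0.5% methylcellulose suspension; pentylenetetrazole 85 mg/kg in 0.9% NaCl injected subcutaneously into posterior midline, animals watched at least 30 min. Protection = no threshold seizure (single clonic spasm episode lasting ≥5 s); scored protected/tested.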

Data set [18] has as its system Mus musculus. Description: Anticonvulsant activity in mouse assessed as protection against subcutaneous pentylenetetrazol-induced seizures at 30 mg/kg, ip measured after 4 hrs. Format: functional, organism-based. An outline of the steps: as §4
Data set [19] deals with Mus musculus. Description: Neurotoxicity in mouse at 30 mg/kg, ip after 0.5 hrs by rotarod test. The format is toxicity, organism-based. As to conditions: in vivo. An outline of the steps: as §3
For data set [20], the system named is Mus musculus. The data set can be described thus: Neurotoxicity in mouse at 30 mg/kg, ip after 4 hrs by rotarod test. Format: toxicity, organism-based. The following applies: in vivo. Summed up: as §3
Data set [21] deals with Mus musculus. Description: Neurotoxicity in mouse at 100 mg/kg, ip after 0.5 hrs by rotarod test. The format is toxicity, organism-based. The following applies: in vivo. Summed up:
as §3

Data set [22] relates to Mus musculus. The data set can be described thus: Neurotoxicity in mouse at 300 mg/kg, ip after 0.5 hrs by rotarod test. The format is toxicity, organism-based. The following applies: in vivo. Summed up: as §3
Data set [23] relates to Rattus norvegicus. Description: Anticonvulsant activity in rat assessed as protection against maximal electric shock-induced seizures at 30 mg/kg, po measured after […]. The format is functional, organism-based.
The subject of data set [24] is Vibrio harveyi. The data set can be described thus: Mutagenicity in Vibrio harveyi BB7 assessed as number of colonies after 48 hrs (reference value: 13 to 14 no_unit). The following applies: in vivo. Format: ADME, organism-based. An outline of the steps: (§5)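 Vibrio harveyi mutagenicity test: test compound was added to exponentially growing cultures (A600 = 0.1, 30 °C) and grown to OD600 0.3–0.4. Then 5 × 10^6 cells were plated on BOSS agar with neomycin (final 100 µg/mL) and incubated 48 h at 30 °C. Neomycin-resistant colonies were counted. Triplicate; controls were water, DMSO and NQNO 40 ng/mL.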

In data set [25] the test system is Vibrio harveyi. The data set can be described thus: Mutagenicity in Vibrio harveyi BB7X assessed as number of colonies after 48 hrs (reference value: 15 to 16 no_unit). Format: ADME, organism-based. The following applies: in vivo. Summed up: as §5
The test system of data set [26] is Vibrio harveyi. The data set can be described thus: Mutagenicity in Vibrio harveyi BB7M assessed as number of colonies after 48 hrs (reference value: 13 to 14 no_unit). The format is ADME, organism-based. The following applies: in vivo. Summed up:
as §5

In data set [27] the test system is Vibrio harveyi. The data set can be described thus: Mutagenicity in Vibrio harveyi BB7XM assessed as number of colonies after 48 hrs (reference value: 14 no_unit). As to conditions: in vivo. The format is ADME, organism-based. An outline of the steps: as §5
Data set [28] relates to Vibrio harveyi. The data set can be described thus: Antimutagenic activity against Vibrio harveyi BB7 assessed as inhibition of NQNO-induced mutagenicity after 48 hrs. Format: functional. An outline of the steps:
(§6)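 V. harveyi cultures grown exponentially to A600 0.1 at 30 °C, exposed to test compound for 15 min, then to NQNO, and grown on to A600 0.3–0.4. 5 × 10⁶ cells plated on BOSS agar with neomycin (100, final). Neomycin-resistant colonies counted after 48 h at 30 °C. Result given as % inhibition of NQNO mutagenicity; three independent repeats.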

For data set [29], the system named is Vibrio harveyi. Description: Antimutagenic activity against Vibrio harveyi BB7X assessed as inhibition of NQNO-induced mutagenicity after 48 hrs. The format is functional. An outline of the steps:
as §6

The subject of data set [30] is Vibrio harveyi. Description: Antimutagenic activity against Vibrio harveyi BB7M assessed as inhibition of NQNO-induced mutagenicity after 48 hrs. The format is functional. Summed up: as §6
The subject of data set [31] is Vibrio harveyi. The data set can be described thus: Antimutagenic activity against Vibrio harveyi BB7XM assessed as inhibition of NQNO-induced mutagenicity after 48 hrs. The format is functional. Summed up:
as §6

Structures are written as SMILES. Activity calls are given as the source filed them.

Take `C=C(C)[C@@H]1[C@H]2OC(=O)[C@@H]1[C@]1(O)C[C@H]3O[C@]34C(=O)O[C@H]2[C@]14C` [PICROTOXININ]: the IC50 (commonly the point on the concentration scale where inhibition reaches its midpoint) in [1] came to 77 nM.

For the compound `CC[C@@H](CO)NCCOCCOc1c(C)cccc1C`, the result in data set [2], in [3], in data set [4], in data set [5], in [6] and in data set [12] was inactive. Further, the outcome in data set [14], in [17], in [18] and in data set [23] was inactive. In addition, the Activity result in data set [7], in [8], in [9], in [10], in data set [11] and in [15] was “Non-toxic” in each case. Besides, the Activity result in data set [16] is “Non-toxic”; in data set [19] it was “Non-toxic”; in data set [20], “Non-toxic”; in [21] it was “Toxic”; in data set [22], “Toxic”; in [24], 28. Also, the figures for the Activity in data set [25], in data set [26] and in data set [27] were 27, 26 and 22, respectively. Besides, the outcome in data set [13] was Active. Moreover, the “inhibition (INH)” value came out at 88% in data set [28], 22% in [29], 52% in data set [30] and 15% in data set [31].

Source of the values: ChEMBL document CHEMBL3774372, “Design, physico-chemical properties and biological evaluation of some new N-[(phenoxy)alkyl]- and N-{2-[2-(phenoxy)ethoxy]ethyl}aminoalkanols as anticonvulsant agents” (Bioorg Med Chem, 2016).
